In ChEMBL document CHEMBL3352166, “Structure-guided design and development of novel benzimidazole class of compounds targeting DNA gyraseB enzyme of Staphylococcus aureus” (Bioorg Med Chem, 2014):
≈ marks a conversion by molar mass, not a printed value.

Tests used:
[1] = target: DNA gyrase (Staphylococcus aureus, UniProt P0A0K8+P20831); assay: Inhibition of Staphylococcus aureus DNA gyrase-mediated supercoiling of relaxed DNA using pBR 322 as substrate by agarose gel electrophoresis analysis; format: protein-complex assay
[2] = target: DNA gyrase subunit B (Staphylococcus aureus, UniProt P0A0K8); assay: Inhibition of Staphylococcus aureus DNA gyrase B ATPase activity
[3] = test system: Staphylococcus aureus; assay: Antimicrobial activity against methicillin-resistant Staphylococcus aureus MTCC 96 after 16 to 24 hrs by agar dilution method; format: functional
Outline: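 Agar dilution per CLSI guidelines on Mueller-Hinton agar. Overnight colonies suspended to about 10^6 cfu/mL, and 1 mL added to 19 mL medium. Stocks in 0.9% saline, tested over about 10 doubling dilutions from 100 µM to 0.1 µM. Plates incubated at 35 °C in ambient air for 16-20 h. MIC taken as the lowest concentration preventing visible growth.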

[4] = Cytotoxicity against human HEK293 cells assessed as reduction in cell viability at 100 uM after 72 hrs by MTT assay; format: cell-based; conditions: read-out: INH
Outline: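 HEK-293 cells were seeded at 5000 per well and left 24 h, then washed. They were exposed to 100 µM in RPMI + 5% FBS + 1% penicillin/streptomycin, with final DMSO ≤0.5%, for 72 h at 37 °C in 5% CO2. DMSO-treated cultures served as controls. Viability was read by MTT at 570 nm, in triplicate, as percentage inhibition.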

[5] = test system: Staphylococcus aureus; assay: Antimicrobial activity against Staphylococcus aureus MTCC 3160 after 16 to 24 hrs by agar dilution method; format: functional
Outline: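 MIC by agar dilution per CLSI on Mueller-Hinton agar. Overnight colonies were suspended to about 10^6 cfu/mL, and 1 mL was added to 19 mL medium. Compounds were made up in 0.9% saline and tested over about 10 doubling dilutions, 100 µM to 0.1 µM. Plates ran 16-20 h at 35 °C in ambient air. MIC was the lowest concentration preventing visible growth.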

[6] = test system: Staphylococcus aureus; assay: Inhibition of biofilm formation in methicillin-resistant Staphylococcus aureus MTCC 96 after 24 hr incubation by tissue culture plate method; conditions: MTCC 96, 24 h

DNA gyrase subunit B, sequence (P0A0K8 whole entry): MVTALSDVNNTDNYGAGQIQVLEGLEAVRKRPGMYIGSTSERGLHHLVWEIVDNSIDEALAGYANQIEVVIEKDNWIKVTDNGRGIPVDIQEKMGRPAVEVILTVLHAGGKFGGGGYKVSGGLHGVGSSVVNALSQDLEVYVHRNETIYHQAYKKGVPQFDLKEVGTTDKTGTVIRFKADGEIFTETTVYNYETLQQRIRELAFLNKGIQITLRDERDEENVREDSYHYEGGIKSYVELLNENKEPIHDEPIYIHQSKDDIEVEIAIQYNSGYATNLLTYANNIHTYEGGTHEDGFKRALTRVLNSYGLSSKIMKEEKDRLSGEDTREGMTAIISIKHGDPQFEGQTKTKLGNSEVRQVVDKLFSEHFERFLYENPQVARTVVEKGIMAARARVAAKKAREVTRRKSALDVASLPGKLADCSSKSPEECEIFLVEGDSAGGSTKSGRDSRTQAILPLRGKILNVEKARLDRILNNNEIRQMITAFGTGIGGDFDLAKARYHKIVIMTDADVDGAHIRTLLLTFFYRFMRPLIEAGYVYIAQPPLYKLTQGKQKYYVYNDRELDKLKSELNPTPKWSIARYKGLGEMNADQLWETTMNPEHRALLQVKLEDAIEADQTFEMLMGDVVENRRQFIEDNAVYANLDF
DNA gyrase, sequence (P0A0K8 whole entry): as above
DNA gyrase, sequence (P20831 whole entry): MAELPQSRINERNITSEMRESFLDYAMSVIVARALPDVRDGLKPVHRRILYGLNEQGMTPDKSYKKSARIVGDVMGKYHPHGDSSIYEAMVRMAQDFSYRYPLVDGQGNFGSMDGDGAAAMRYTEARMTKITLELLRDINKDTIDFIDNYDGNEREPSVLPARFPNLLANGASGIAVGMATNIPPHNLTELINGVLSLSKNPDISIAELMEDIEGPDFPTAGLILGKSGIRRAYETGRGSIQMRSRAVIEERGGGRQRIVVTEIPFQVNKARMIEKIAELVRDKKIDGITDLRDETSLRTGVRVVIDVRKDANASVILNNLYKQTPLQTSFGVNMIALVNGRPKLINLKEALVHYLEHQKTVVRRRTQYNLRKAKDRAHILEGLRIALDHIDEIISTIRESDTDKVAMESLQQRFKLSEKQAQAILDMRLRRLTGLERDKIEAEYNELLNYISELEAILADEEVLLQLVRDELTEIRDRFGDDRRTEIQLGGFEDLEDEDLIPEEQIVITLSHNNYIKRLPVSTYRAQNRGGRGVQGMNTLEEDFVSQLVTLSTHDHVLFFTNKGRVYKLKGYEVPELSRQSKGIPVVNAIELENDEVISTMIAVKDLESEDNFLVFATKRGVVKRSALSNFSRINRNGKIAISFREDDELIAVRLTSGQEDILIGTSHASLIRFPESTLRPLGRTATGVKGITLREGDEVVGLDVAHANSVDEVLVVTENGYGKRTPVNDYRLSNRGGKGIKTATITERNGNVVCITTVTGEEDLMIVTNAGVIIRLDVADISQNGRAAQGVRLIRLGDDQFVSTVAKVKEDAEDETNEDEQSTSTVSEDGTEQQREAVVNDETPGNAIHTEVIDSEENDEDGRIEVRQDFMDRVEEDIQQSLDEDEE

SMILES | IC50 [1] [µM] | IC50 [2] [µM] | MIC [3] [µM] | cytotoxicity at 72 h, 100 µM [4] [%] | MIC [5] [µM] | IC50 [6] [µM]
CC(Cc1c[nH]c2ccccc12)NC(=O)CSS(=O)(=O)O (stereo unspecified) | > 50 | 89.9 |  |  |  | 
O=C(O)CCCC(=O)Nc1ccc(-c2nc3cc([N+](=O)[O-])ccc3[nH]2)cc1 | 6.12 | 6.83 | 44.1 (≈ 16.3 µg/mL) | 27.2 | 33.9 (≈ 12.5 µg/mL) | 62.3
O=C(O)CCCC(=O)Nc1ccc(-c2nc3ccccc3[nH]2)cc1 | 2.9 | 12.6 |  |  |  | 
O=C(O)CC(=O)Nc1ccc(-c2nc3cc(Cl)ccc3[nH]2)cc1 | 18.2 | 26.3 | 75.8 (≈ 25 µg/mL) | 25.6 | 75.8 (≈ 25 µg/mL) | > 100
CCOc1cc(/C=C(\C#N)c2nc3ccc(C)cc3[nH]2)ccc1OCC(=O)O | > 50 | 82.1 |  |  |  | 
O=C(O)CSCC(=O)Nc1ccc(-c2nc3cccnc3[nH]2)cc1 | 1.7 | 2.31 | 9.12 (≈ 3.12 µg/mL) | 31.9 | 4.55 (≈ 1.56 µg/mL) | 11.3
COc1ccc2[nH]c(-c3ccc(NC(=O)CC(=O)O)cc3)nc2c1 | 18.4 | 11.1 | 76.8 (≈ 25 µg/mL) | 27.4 | 38.4 (≈ 12.5 µg/mL) | > 100
O=C(O)CCC(=O)Nc1ccc(-c2nc3ccccc3[nH]2)cc1 | 6.12 | 7.32 | 40.4 (≈ 12.5 µg/mL) | 2.9 | 20.2 (≈ 6.25 µg/mL) | 88.3
O=C(O)CSCC(=O)Nc1ccc(-c2nc3cc(F)ccc3[nH]2)cc1 | 4.8 | 6.93 | 17.3 (≈ 6.22 µg/mL) | 20.6 | 34.8 (≈ 12.5 µg/mL) | 59.1
O=C(O)CCCCC(=O)Nc1ccc(-c2nc3cccnc3[nH]2)cc1 | 2.1 | 2.9 | 9.23 (≈ 3.12 µg/mL) | 22.7 | 4.61 (≈ 1.56 µg/mL) | 15.7
O=C(O)CCCCC(=O)Nc1ccc(-c2nc3cc(Cl)ccc3[nH]2)cc1 | 8.91 | 13.1 | 33.6 (≈ 12.5 µg/mL) | 39.7 | 33.6 (≈ 12.5 µg/mL) | 39.2
CC(=O)Nc1ccc(OCC[n+]2ccc(CCS(=O)(=O)[O-])cc2)cc1 | 45.1 | 77.1 |  |  |  | 
O=C(O)CSCC(=O)Nc1ccc(-c2nc3cc([N+](=O)[O-])ccc3[nH]2)cc1 | 2.1 | 3.13 | 17 (≈ 6.56 µg/mL) | 25.2 | 8.09 (≈ 3.12 µg/mL) | 10.3
O=C(O)CCC(=O)Nc1ccc(NC(=O)c2ccco2)cc1 | 3.13 | 12.9 |  |  |  | 
O=C(O)c1cn(C2CC2)c2cc(N3CCNCC3)c(F)cc2c1=O [CIPROFLOXACIN] |  |  |  |  |  | 16.9
O=C(O)CCCC(=O)Nc1ccc(-c2nc3cccnc3[nH]2)cc1 | 6.98 | 18.5 | 38.5 (≈ 12.5 µg/mL) | 33.8 | 38.5 (≈ 12.5 µg/mL) | 88.1
O=C(O)CSCC(=O)Nc1ccc(-c2nc3cc(Cl)ccc3[nH]2)cc1 | 12.1 | 13.8 | 4.15 (≈ 1.56 µg/mL) | 23 | 4.15 (≈ 1.56 µg/mL) | 9.72
O=C(O)CCCCC(=O)Nc1ccc(-c2nc3ccccc3[nH]2)cc1 | 6.12 | 5.7 | 37 (≈ 12.5 µg/mL) | 32.1 | 37 (≈ 12.5 µg/mL) | 81.5
O=C(O)CCCC(=O)Nc1ccc(-c2nc3cc(Cl)ccc3[nH]2)cc1 | 9.13 | 9.85 | 69.8 (≈ 25 µg/mL) | 45.5 | 34.9 (≈ 12.5 µg/mL) | > 100
O=C(O)CSCC(=O)Nc1ccc(-c2nc3ccccc3[nH]2)cc1 | 12.5 | 22.8 | 37.6 (≈ 12.8 µg/mL) | 13.1 | 73.3 (≈ 25 µg/mL) | 82.1
CNc1cc(CCNC(=O)c2ccc3oc(O)nc3c2)nc(-c2ccncc2)n1 | > 50 | 92.1 |  |  |  | 
O=C(O)CC(=O)Nc1ccc(-c2nc3cc(F)ccc3[nH]2)cc1 | 16.3 | 13.4 | 79.8 (≈ 25 µg/mL) | 18.1 | 79.8 (≈ 25 µg/mL) | > 100
COc1ccc2[nH]c(-c3ccc(NC(=O)COCC(=O)O)cc3)nc2c1 | 3.06 | 4.34 | 17.6 (≈ 6.25 µg/mL) | 23.3 | 17.6 (≈ 6.25 µg/mL) | 31.7

SMILES | IC50 [1] [µM] | IC50 [2] [µM] | MIC [3] [µM] | cytotoxicity at 72 h, 100 µM [4] [%] | MIC [5] [µM] | IC50 [6] [µM]
O=C(O)CCC(=O)Nc1ccc(-c2nc3cc(F)ccc3[nH]2)cc1 | 12 | 17.6 | 38.2 (≈ 12.5 µg/mL) | 28.7 | 38.2 (≈ 12.5 µg/mL) | 82.7
O=C(O)COCC(=O)Nc1ccc(-c2nc3cc(Cl)ccc3[nH]2)cc1 | 12.5 | 15.3 | 69.5 (≈ 25 µg/mL) | 29.7 | 34.7 (≈ 12.5 µg/mL) | 71.2
O=C(O)CCC(=O)Nc1ccc(-c2nc3cc(Cl)ccc3[nH]2)cc1 | 9.8 | 11.2 | 36.4 (≈ 12.5 µg/mL) | 31.7 | 36.4 (≈ 12.5 µg/mL) | 53.2
O=C(O)CC(=O)Nc1ccc(-c2nc3cc([N+](=O)[O-])ccc3[nH]2)cc1 | 2.23 | 4.93 | 18.3 (≈ 6.24 µg/mL) | 26.9 | 9.18 (≈ 3.12 µg/mL) | 18.4
COc1ccc2[nH]c(-c3ccc(NC(=O)CCCC(=O)O)cc3)nc2c1 | 5.32 | 8.93 | 35.4 (≈ 12.5 µg/mL) | 22.4 | 35.4 (≈ 12.5 µg/mL) | 52.2
COc1ccc2[nH]c(-c3ccc(NC(=O)CCC(=O)O)cc3)nc2c1 | 11.3 | 13.4 | 73.7 (≈ 25 µg/mL) | 26.7 | 73.7 (≈ 25 µg/mL) | > 100
COC(=O)CCCC(=O)Nc1ccc(-c2nc3cccnc3[nH]2)cc1 | 6.8 | 5.23 | 36.9 (≈ 12.5 µg/mL) | 57.5 | 36.9 (≈ 12.5 µg/mL) | 79.3
O=C(O)CCCCC(=O)Nc1ccc(-c2nc3cc(F)ccc3[nH]2)cc1 | 7.1 | 15.3 | 59.3 (≈ 21.1 µg/mL) | 29 | 35.2 (≈ 12.5 µg/mL) | > 100
Cc1sc2nc(SCC(=O)Nc3ccc(Cl)c(C(=O)O)c3)nc(O)c2c1C | > 50 | 77.3 |  |  |  | 
O=C(O)COCC(=O)Nc1ccc(-c2nc3cccnc3[nH]2)cc1 | 4.7 | 6.93 | 38.3 (≈ 12.5 µg/mL) | 38.7 | 19.1 (≈ 6.25 µg/mL) | 82.5
COC(=O)CCCC(=O)Nc1ccc(-c2nc3cc([N+](=O)[O-])ccc3[nH]2)cc1 | 5.3 | 9.83 | 32.7 (≈ 12.5 µg/mL) | 35.9 | 32.7 (≈ 12.5 µg/mL) | 59.3
COC(=O)CCCC(=O)Nc1ccc(-c2nc3cc(Cl)ccc3[nH]2)cc1 | 22.2 | 35.6 | 134 (≈ 50 µg/mL) | 27.9 | 67.2 (≈ 25 µg/mL) | > 100
O=c1nc(/C=C/c2ccc(/C=C/c3cc(C(F)(F)F)[nH]c(=O)n3)cc2)cc(C(F)(F)F)[nH]1 | 24.9 | 42.2 |  |  |  | 
O=C(O)CC(=O)Nc1ccc(-c2nc3ccccc3[nH]2)cc1 | 6.12 | 6.91 | 21.2 (≈ 6.25 µg/mL) | 7.2 | 42.3 (≈ 12.5 µg/mL) | 47.8
O=C(O)CCC(=O)Nc1ccc(-c2nc3cc([N+](=O)[O-])ccc3[nH]2)cc1 | 8.32 | 17.5 | 17 (≈ 6.01 µg/mL) | 24.6 | 17 (≈ 6.01 µg/mL) | 27.9
COC(=O)CCCC(=O)Nc1ccc(-c2nc3cc(F)ccc3[nH]2)cc1 | 10.7 | 18.6 | 32.2 (≈ 11.4 µg/mL) | 33.8 | 70.3 (≈ 25 µg/mL) | 59.3
CO[C@@H]1[C@@H](OC(N)=O)[C@@H](O)[C@H](Oc2ccc3c(O)c(NC(=O)c4ccc(O)c(CC=C(C)C)c4)c(=O)oc3c2C)OC1(C)C [NOVOBIOCIN] |  |  |  |  | 0.25 (≈ 0.153 µg/mL) | 
Cc1cc2ncn(CC(O)COc3cccc(C(=O)O)c3)c2cc1C (stereo unspecified) | 3.13 | 12.9 |  |  |  | 
O=C(O)COCC(=O)Nc1ccc(-c2nc3cc([N+](=O)[O-])ccc3[nH]2)cc1 | 5.8 | 8.51 | 47 (≈ 17.4 µg/mL) | 31.3 | 33.8 (≈ 12.5 µg/mL) | 83.2
COc1ccc2[nH]c(-c3ccc(NC(=O)CSCC(=O)O)cc3)nc2c1 | 16 | 9.31 | 67.3 (≈ 25 µg/mL) | 22.6 | 67.3 (≈ 25 µg/mL) | > 100
Cc1sc2nc(SCC(=O)Nc3cccc(C(=O)O)c3)nc(O)c2c1C | 8.22 | 17.3 |  |  |  | 
CCc1cc(=O)nc(SCC(=O)Nc2cccc(C(=O)O)c2)[nH]1 | > 50 | 65 |  |  |  | 
